Data set [1] has as its target T1, Human immunodeficiency virus type 1 integrase (Human immunodeficiency virus 1, UniProt Q7ZJM1). Briefly: Inhibition of HIV1 integrase by overall integration assay.
Data set [2] has as its system Human immunodeficiency virus 1. Description: Antiviral activity against HIV1 3B in MT4 cells assessed as inhibition of virus-induced cytopathic effect by MTT assay. In kind it is functional, organism-based. As to conditions: Human immunodeficiency virus 1, 3B. Summed up: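 Human lymphocyte MT-4 cultures were infected with HIV-1, and protection from virus-induced cytopathic effect was read by MTT.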
For orientation: Protection from cytopathic effect is a common read-out in antiviral testing.

Data set [3] is described as follows: Cytotoxicity against human MT4 cells by MTT assay. In kind it is cell-based. Summed up: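 Human lymphocyte MT-4 cultures were read by MTT in the MT-4/MTT format.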
A general note: Tetrazolium dyes change colour on reduction, which living cells bring about.

Data set [4] concerns the target T1, Human immunodeficiency virus type 1 integrase. Briefly: Inhibition of HIV1 integrase 3'-processing activity.
For data set [5] the target is unchanged. Briefly: Inhibition of HIV1 integrase DNA strand transfer activity.

T1 sequence (Q7ZJM1 whole entry): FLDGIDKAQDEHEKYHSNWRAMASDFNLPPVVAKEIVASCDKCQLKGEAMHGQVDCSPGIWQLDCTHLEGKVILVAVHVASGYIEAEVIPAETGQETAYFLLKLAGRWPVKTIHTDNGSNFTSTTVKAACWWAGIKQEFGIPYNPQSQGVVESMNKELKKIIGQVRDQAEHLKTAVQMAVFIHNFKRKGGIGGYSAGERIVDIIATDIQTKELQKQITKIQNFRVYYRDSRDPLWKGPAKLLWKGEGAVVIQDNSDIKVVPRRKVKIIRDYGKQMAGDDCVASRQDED

As for `O=C(O)c1cn(CCO)c2ccc(-c3ccncc3)cc2c1=O`, the figures for the IC50 in data set [1], in data set [4] and in data set [5] were 77.6 µM, greater than 100 µM and greater than 100 µM, respectively. Further, the EC50 – broadly, the midpoint of the concentration-response curve – in data set [2] was greater than 138 µM. Besides, in data set [3], the CC50 (commonly the concentration that lowers cell viability or growth by half) was found to be 138 µM.

In the case of `CCn1cc(C(=O)O)c(=O)c2c1C(=O)C=CC2=O`, the IC50 (as a rule, the concentration that gives 50% inhibition) came out at 43.7 µM in data set [1] and 58.7 µM in data set [5]. Further, in data set [2], the EC50 was greater than 42.8 µM. This compound yielded a CC50 in data set [3] of 42.8 µM.

Consider `COc1cc2c(cc1Cc1cccc(Cl)c1F)c(=O)c(C(=O)O)cn2[C@H](CO)C(C)C`, for which the EC50 in data set [2] turned out to be 0.00037 µM. In data set [3], it took 1.15 µM to reach half-maximal cytotoxicity (CC50).

For the compound `O=C(c1ccc2c(c1)c(=O)c(C(=O)O)cn2CCCO)c1ccc(Cl)cc1Cl`, the IC50 was 73.9 µM in data set [1], greater than 100 µM in data set [4] and greater than 100 µM in data set [5]. Besides, in data set [2], the EC50 is greater than 17.5 µM. This compound came in with a CC50 in data set [3] of 17.5 µM.

Take `O=C(O)c1cn(CCO)c2ccc(Cc3ccc(Cl)cc3Cl)cc2c1=O`: the IC50 in data set [1] came out at 0.07 µM; in data set [5], 0.2 µM. Also, in data set [2], the EC50 was greater than 5.3 µM. The compound further came in with a 50% cytotoxic concentration (CC50) in data set [3] of 5.3 µM.

In the case of `CCn1cc(C(=O)O)c(=O)c2c1C(=O)C=C(Sc1ccccc1)C2=O`, the values for the IC50 in data set [1] and in data set [5] were 4.6 µM and 1.6 µM, respectively. Moreover, in data set [2], the EC50 was greater than 30 µM. Besides, half-maximal cytotoxicity in data set [3] (CC50) was put at 30 µM.

As to `O=C(O)c1cn(CCO)c2ccc(Sc3ccccc3)cc2c1=O`, the IC50 in data set [1] was determined as 4.8 µM; in data set [5], 18.5 µM. In data set [2], the EC50 is greater than 22.7 µM. The CC50 in data set [3] is 22.7 µM.

As to `O=C(O)c1cn(CCO)c2ccc(/C=C/c3ccccc3)cc2c1=O`, the IC50 in data set [1] is 71.9 µM; in data set [5] it was greater than 100 µM. Moreover, the EC50 in data set [2] was greater than 22.6 µM. In data set [3], this compound had a CC50 of 22.6 µM.

Take `O=C(Nc1ccccc1)c1ccc2c(c1)c(=O)c(C(=O)O)cn2CCO`: the IC50 in data set [1] and in data set [5] was greater than 100 µM throughout. Further, in data set [2], the EC50 was greater than 224 µM. Besides, it took 224 µM to reach half-maximal cytotoxicity in data set [3] (CC50).

Consider `O=C(O)c1cn(CCO)c2ccc(Nc3cccc(Cl)c3F)cc2c1=O`, for which the IC50 in data set [1] and in data set [5] was greater than 100 µM each time. Further, the EC50 in data set [2] is greater than 27.4 µM. It took 27.4 µM to reach half-maximal cytotoxicity in data set [3] (CC50).

On to `COCCn1cc(C(=O)O)c(=O)c2cc(Cc3ccc(Cl)cc3Cl)ccc21`, for which the figures for the IC50 in data set [1] and in data set [5] were 5.6 µM and 16.5 µM, respectively. Further, in data set [2], the EC50 was greater than 4.2 µM. The same compound gave a CC50 in data set [3] of 4.2 µM.

Consider `O=C(c1ccc2c(c1)c(=O)c(C(=O)O)cn2CCCCO)c1ccc(Cl)cc1Cl`, for which the results for the IC50 in data set [1], in data set [4] and in data set [5] were 54.9 µM, greater than 100 µM and greater than 100 µM, respectively. Also, the EC50 in data set [2] is greater than 17 µM. This compound also yielded a CC50 in data set [3] of 17 µM.

Regarding `O=C(c1ccc2c(c1)c(=O)c(C(=O)O)cn2CCO)c1ccc(Cl)cc1Cl`, the half-inhibitory concentration (IC50) in data set [1] is 18.7 µM; in data set [4] it was greater than 100 µM; in data set [5], greater than 100 µM. Also, the EC50 in data set [2] is greater than 21.1 µM. The CC50 in data set [3] turned out to be 21.1 µM.

In the case of `O=C(Nc1ccc2c(c1)c(=O)c(C(=O)O)cn2CCO)c1ccccc1`, the IC50 in data set [1] and in data set [5] was greater than 100 µM in each case. The EC50 in data set [2] was greater than 220 µM. In data set [3], this compound gave a CC50 of 220 µM.

In the case of `O=C(O)c1cn(CCO)c2ccc(-c3ccccc3)cc2c1=O`, the IC50 in data set [1] and in data set [5] was greater than 100 µM in each case. For the same compound, in data set [2], the EC50 is greater than 44.9 µM. This compound gave a CC50 in data set [3] of 44.9 µM.

Turning to `O=C(O)c1cn(CCO)c2ccc(Oc3ccc(F)c(Cl)c3)cc2c1=O`, the values for the IC50 in data set [1], in data set [4] and in data set [5] were 86.9 µM, greater than 100 µM and greater than 100 µM, respectively. The EC50 in data set [2] is greater than 9.9 µM. The compound further showed a CC50 in data set [3] of 9.9 µM.

For the compound `O=C(O)c1cn(CCCCO)c2ccc(Cc3ccc(Cl)cc3Cl)cc2c1=O`, the values for the IC50 in data set [1], in data set [4] and in data set [5] were 0.05 µM, 16.6 µM and 0.6 µM, respectively. Also, the EC50 in data set [2] is greater than 4.2 µM. In addition, the midpoint of cytotoxicity in data set [3], the CC50, lay at 4.2 µM.

Regarding `CCn1cc(C(=O)O)c(=O)c2cc(Nc3cccc(Cl)c3F)ccc21`, the IC50 in data set [1] is 38 µM; in data set [4], greater than 100 µM; in data set [5], greater than 100 µM. Further, the EC50 in data set [2] was greater than 9.8 µM. Moreover, in data set [3], the half-maximal cytotoxic concentration (CC50) was found to be 9.8 µM.

In the case of `CN(C)CCn1cc(C(=O)O)c(=O)c2cc(Cc3ccc(Cl)cc3Cl)ccc21`, the half-inhibitory concentration (IC50) in data set [1] was 10.8 µM; in data set [5], 24.1 µM. For the same compound, the EC50 in data set [2] is greater than 5.2 µM. The same compound yielded a CC50 in data set [3] of 5.2 µM.

`O=C(O)c1cn(CCCO)c2ccc(Cc3ccc(Cl)cc3Cl)cc2c1=O`: the IC50 came out at 0.9 µM in data set [1] and 1.3 µM in data set [5]. Besides, the EC50 in data set [2] was greater than 3.6 µM. The same compound registered a CC50 in data set [3] of 3.6 µM.

The compound `O=C(O)c1cn(CCO)c2ccc(Cc3cccc(Cl)c3F)cc2c1=O` came in with a CC50 in data set [3] greater than 15 µM.

Take `CCn1cc(C(=O)O)c(=O)c2c1C(=O)C=C(Nc1ccc(F)c(Cl)c1)C2=O`: the values for the IC50 in data set [1] and in data set [5] were 1 µM and 2.1 µM, respectively. Moreover, the EC50 in data set [2] is greater than 2.2 µM. The same compound registered a CC50 in data set [3] of 2.2 µM.

As for `CCn1cc(C(=O)O)c(=O)c2c1C(=O)C=C(Nc1cccc(Cl)c1F)C2=O`, the values for the IC50 in data set [1], in data set [4] and in data set [5] were 9.7 µM, greater than 100 µM and greater than 100 µM, respectively. Besides, the EC50 in data set [2] is greater than 2.4 µM. This compound displayed a CC50 in data set [3] of 2.4 µM.

For the origin of these results see ChEMBL document CHEMBL1156566, “Investigations on the 4-quinolone-3-carboxylic acid motif. 1. Synthesis and structure-activity relationship of a class of human immunodeficiency virus type 1 integrase inhibitors” (J Med Chem, 2008).
